According to ChEMBL document CHEMBL2034972, “Synthesis, biological evaluation, and structure-activity relationships of N-benzoyl-2-hydroxybenzamides as agents active against P. falciparum (K1 strain), Trypanosomes, and Leishmania” (J Med Chem, 2012):
In brackets after ≈: the same amount, converted by molar mass.

Experiments:
Plasmodium falciparum = assay: Antimalarial activity against chloroquine and pyrimethamine-resistant Plasmodium falciparum […] assessed as [3H]-hypoxanthine incorporation after 48 hrs by liquid scintillation counting; assay type: functional, organism-based
Method in brief: (§1)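 In vitro screens of parasites and host cells: T. b. rhodesiense STIB900 trypomastigotes, T. cruzi Tulahuen C4 intracellular amastigotes, L. donovani MHOM-ET-67/L82 axenic amastigotes, P. falciparum K1 erythrocytic stage, and L6 rat skeletal myoblasts […] for toxicity. […] Values are means of two independent determinations.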

Leishmania donovani = assay: Antileishmanial activity against axenic amastigote stage of Leishmania donovani […] after 72 hrs by alamar blue assay; assay type: functional, organism-based; settings: MHOM/ET/67/L82, L6, 72 h
Method in brief: (§2)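 In vitro screens of parasites and host cells: T. b. rhodesiense STIB900 trypomastigotes, T. cruzi Tulahuen C4 intracellular amastigotes, L. donovani MHOM-ET-67/L82 axenic amastigotes, P. falciparum K1 erythrocytic stage, and L6 rat skeletal myoblasts […] for toxicity. Values are means of two independent determinations.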

[1] = Selectivity index, ratio of IC50 for rat L6 cells to IC50 for chloroquine and pyrimethamine-resistant Plasmodium falciparum K1; assay type: toxicity, cell-based; settings: read-out: Ratio IC50
Method in brief: (§3)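 Selectivity index is calculated as the L6 myoblast IC50 divided by the IC50 against the respective parasite. Both IC50s are in µg/mL and are means of two independent determinations.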

Trypanosoma cruzi = assay: Antitrypanosomal activity against intracellular amastigote stage of Trypanosoma cruzi Tulahuen C2C4 infected in rat L6 cells after 96 hrs by spectrophotometric analysis; assay type: functional, organism-based; settings: Tulahuen C2C4, L6, 96 h; method in brief: as §2
[2] = Selectivity index, ratio of IC50 for rat L6 cells to IC50 for axenic amastigote stage of Leishmania donovani MHOM/ET/67/L82; assay type: toxicity, cell-based; settings: read-out: Ratio IC50; method in brief: as §3
L6 = assay: Cytotoxicity against rat L6 cells after 72 hrs by alamar blue assay; assay type: cell-based; settings: L6, 72 h; method in brief: as §1
[3] = Selectivity index, ratio of IC50 for rat L6 cells to IC50 for intracellular amastigote stage of Trypanosoma cruzi Tulahuen C2C4; assay type: toxicity, cell-based; settings: read-out: Ratio IC50; method in brief: as §3
[4] = system: Trypanosoma brucei rhodesiense; assay: Antitrypanosomal activity against trypomastigotes of Trypanosoma brucei rhodesiense […] after 72 hrs by alamar blue assay; assay type: functional, organism-based; settings: STIB 900, L6, 72 h; method in brief: as §1
[5] = Selectivity index, ratio of IC50 for rat L6 cells to IC50 for trypomastigotes of Trypanosoma brucei rhodesiense STIB 900; assay type: toxicity, cell-based; settings: read-out: Ratio IC50; method in brief: as §3
[6] = Aqueous solubility of the compound in phosphate based buffer at pH 4; assay type: physicochemical
[7] = Aqueous solubility of the compound in phosphate based buffer at pH 7.4; assay type: physicochemical
[8] = Metabolic stability of the compound in human liver microsomes assessed as compound remaining after 60 mins; assay type: ADME, Microsome; settings: read-out: Stability
CYP3A4 = CYP3A4 (Homo sapiens, UniProt P08684); assay: Inhibition of CYP3A4 at 10 uM; assay type: ADME
Sequence of CYP3A4 (P08684 whole entry): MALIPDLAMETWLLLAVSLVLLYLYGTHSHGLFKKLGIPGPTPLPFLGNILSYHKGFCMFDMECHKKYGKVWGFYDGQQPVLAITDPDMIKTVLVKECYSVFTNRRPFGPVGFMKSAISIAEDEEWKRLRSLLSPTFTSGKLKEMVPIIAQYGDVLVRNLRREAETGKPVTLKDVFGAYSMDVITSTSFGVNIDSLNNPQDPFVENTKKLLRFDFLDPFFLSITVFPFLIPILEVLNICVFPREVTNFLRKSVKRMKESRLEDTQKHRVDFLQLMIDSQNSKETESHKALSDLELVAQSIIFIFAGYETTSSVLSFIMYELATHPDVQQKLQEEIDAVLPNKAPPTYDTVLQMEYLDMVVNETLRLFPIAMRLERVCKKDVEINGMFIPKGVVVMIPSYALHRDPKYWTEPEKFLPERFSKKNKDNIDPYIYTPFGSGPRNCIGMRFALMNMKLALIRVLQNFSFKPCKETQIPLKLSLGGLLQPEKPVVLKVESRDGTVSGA

[9] = target: Voltage-gated inwardly rectifying potassium channel KCNH2 (Homo sapiens, UniProt Q12809); assay: Inhibition of human Erg at 300 uM
Sequence of Voltage-gated inwardly rectifying potassium channel KCNH2 (Q12809 whole entry): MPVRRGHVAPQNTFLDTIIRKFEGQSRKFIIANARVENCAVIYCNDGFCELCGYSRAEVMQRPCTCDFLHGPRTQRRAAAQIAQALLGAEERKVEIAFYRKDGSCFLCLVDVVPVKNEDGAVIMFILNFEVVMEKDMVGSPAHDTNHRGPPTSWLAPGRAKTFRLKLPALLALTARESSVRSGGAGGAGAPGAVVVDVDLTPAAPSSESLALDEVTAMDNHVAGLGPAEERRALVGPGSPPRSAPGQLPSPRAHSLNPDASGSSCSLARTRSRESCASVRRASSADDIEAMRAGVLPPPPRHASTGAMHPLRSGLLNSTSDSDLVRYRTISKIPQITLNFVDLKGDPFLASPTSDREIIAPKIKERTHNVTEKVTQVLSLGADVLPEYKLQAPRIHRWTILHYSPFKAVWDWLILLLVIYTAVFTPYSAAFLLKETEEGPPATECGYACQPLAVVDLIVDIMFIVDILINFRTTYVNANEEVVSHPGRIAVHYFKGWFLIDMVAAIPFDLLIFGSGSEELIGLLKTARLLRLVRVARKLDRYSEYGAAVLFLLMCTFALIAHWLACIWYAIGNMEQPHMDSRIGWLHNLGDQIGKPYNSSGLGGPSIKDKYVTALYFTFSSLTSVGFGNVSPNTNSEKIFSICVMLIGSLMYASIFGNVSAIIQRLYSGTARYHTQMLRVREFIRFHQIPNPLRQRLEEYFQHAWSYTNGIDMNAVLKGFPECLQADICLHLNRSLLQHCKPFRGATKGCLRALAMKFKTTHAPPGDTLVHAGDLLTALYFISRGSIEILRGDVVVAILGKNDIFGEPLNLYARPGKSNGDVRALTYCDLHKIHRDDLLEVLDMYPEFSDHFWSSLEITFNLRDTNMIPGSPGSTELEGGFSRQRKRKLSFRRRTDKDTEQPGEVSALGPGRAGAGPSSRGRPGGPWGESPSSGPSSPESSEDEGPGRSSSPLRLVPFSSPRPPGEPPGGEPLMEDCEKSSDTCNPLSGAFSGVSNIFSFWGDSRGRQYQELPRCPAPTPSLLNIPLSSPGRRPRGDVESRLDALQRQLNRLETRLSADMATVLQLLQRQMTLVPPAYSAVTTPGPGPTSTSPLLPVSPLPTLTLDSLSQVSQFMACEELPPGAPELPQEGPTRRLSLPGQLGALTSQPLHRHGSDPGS

CYP2C9 = CYP2C9 (Homo sapiens, UniProt P11712); assay: Inhibition of CYP2C9 at 10 uM; assay type: ADME
Sequence of CYP2C9 (P11712 whole entry): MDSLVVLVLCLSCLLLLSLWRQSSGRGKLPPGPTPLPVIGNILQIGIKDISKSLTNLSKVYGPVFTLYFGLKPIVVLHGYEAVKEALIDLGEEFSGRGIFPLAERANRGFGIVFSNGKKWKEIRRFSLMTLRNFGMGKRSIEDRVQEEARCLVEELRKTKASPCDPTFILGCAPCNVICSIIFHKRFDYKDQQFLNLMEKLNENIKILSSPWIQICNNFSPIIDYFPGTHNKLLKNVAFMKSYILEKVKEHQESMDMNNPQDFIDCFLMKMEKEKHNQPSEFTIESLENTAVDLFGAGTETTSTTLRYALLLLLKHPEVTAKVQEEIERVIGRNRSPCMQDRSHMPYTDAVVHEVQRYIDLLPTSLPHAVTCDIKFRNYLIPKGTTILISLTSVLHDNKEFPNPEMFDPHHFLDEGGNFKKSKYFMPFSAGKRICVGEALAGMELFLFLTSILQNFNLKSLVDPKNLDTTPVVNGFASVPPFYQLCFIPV

[10] = Metabolic stability of the compound in human liver microsomes assessed as compound remaining after 60 mins in presence of NADPH; assay type: ADME, Microsome; settings: read-out: Stability
CYP2D6 = CYP2D6 (Homo sapiens, UniProt P10635); assay: Inhibition of CYP2D6 at 10 uM; assay type: ADME
Sequence of CYP2D6 (P10635 whole entry): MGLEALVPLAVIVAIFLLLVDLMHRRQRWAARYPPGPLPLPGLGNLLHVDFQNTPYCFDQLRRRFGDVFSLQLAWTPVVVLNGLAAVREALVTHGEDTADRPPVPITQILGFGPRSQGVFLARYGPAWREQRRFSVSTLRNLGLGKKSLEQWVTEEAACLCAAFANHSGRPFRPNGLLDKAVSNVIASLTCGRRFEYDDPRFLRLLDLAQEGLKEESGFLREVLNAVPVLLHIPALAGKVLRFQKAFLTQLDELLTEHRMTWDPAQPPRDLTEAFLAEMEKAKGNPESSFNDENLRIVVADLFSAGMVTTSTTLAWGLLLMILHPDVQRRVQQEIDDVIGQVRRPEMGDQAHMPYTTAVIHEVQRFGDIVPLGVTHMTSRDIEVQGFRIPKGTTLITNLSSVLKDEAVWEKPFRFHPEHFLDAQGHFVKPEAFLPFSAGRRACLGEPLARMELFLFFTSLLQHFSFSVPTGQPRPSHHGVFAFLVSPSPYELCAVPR

[11] = Plasma protein binding in human; assay type: ADME, cell-free; settings: read-out: PPB (converted)
[12] = Intrinsic clearance in human liver microsomes assessed per mg of protein; assay type: ADME, Microsome; settings: read-out: CLH

SMILES | IC50 (Plasmodium falciparum) [µg/mL] | IC50 (Leishmania donovani) [µg/mL] | selectivity ratio [1] | IC50 (Trypanosoma cruzi) [µg/mL] | selectivity ratio [2] | IC50 (L6) [µg/mL] | selectivity ratio [3] | IC50 [4] [µg/mL] | selectivity ratio [5] | solubility [6] [µM] | solubility [7] [µM] | remaining at 1 h [8] [%] | inhibition at 10 µM (CYP3A4) [%] | inhibition (INH) [9] | inhibition at 10 µM (CYP2C9) [%] | remaining at 1 h [10] [%] | inhibition at 10 µM (CYP2D6) [%] | fraction unbound [11] | microsomal CLint [12] [µL/min/mg]
O=C(NC(=O)c1ccccc1O)c1ccc2ccccc2c1 | 0.22 (≈ 0.755 µM) | 1 (≈ 3.43 µM) | 94 | 8.5 (≈ 29.2 µM) | 20 | 21 (≈ 72.1 µM) | 2.4 | 26 (≈ 89.3 µM) | 0.78 | – | – | – | – | – | – | – | – | – | –
COc1ccc2cc(C(=O)NC(=O)c3ccccc3O)ccc2c1 | 0.98 (≈ 3.05 µM) | 1.4 (≈ 4.36 µM) | 57 | 5.1 (≈ 15.9 µM) | 40 | 56 (≈ 174 µM) | 11 | 42 (≈ 131 µM) | 1.3 | – | – | – | – | – | – | – | – | – | –
O=C(NC(=O)c1ccccc1O)c1cccc(CCl)c1 | 4.4 (≈ 15.2 µM) | 0.16 (≈ 0.552 µM) | 0.4 | 17 (≈ 58.7 µM) | 11 | 1.8 (≈ 6.21 µM) | 0.1 | 20 (≈ 69 µM) | 0.087 | – | – | – | – | – | – | – | – | – | –
O=C(NC(=O)c1ccc(Cl)cc1Cl)c1ccccc1O | 14 (≈ 45.1 µM) | 11 (≈ 35.5 µM) | 4.4 | 58 (≈ 187 µM) | 5.5 | 62 (≈ 200 µM) | 1.1 | > 100 | < 0.62 | – | – | – | – | – | – | – | – | – | –
O=C(NC(=O)c1ccccc1O)c1ccc2c(c1)OCO2 | 4.2 (≈ 14.7 µM) | > 50 | 5.6 | 27 (≈ 94.7 µM) | < 0.47 | 24 (≈ 84.1 µM) | 0.86 | > 50 | < 0.47 | – | – | – | – | – | – | – | – | – | –
COc1cc(C(=O)NC(=O)c2ccccc2O)cc(OC)c1OC | 0.78 (≈ 2.35 µM) | 3.2 (≈ 9.66 µM) | 26 | 40 (≈ 121 µM) | 6.5 | 21 (≈ 63.4 µM) | 0.51 | 79 (≈ 238 µM) | 0.26 | – | – | – | – | – | – | – | – | – | –
O=C(NC(=O)C1CCCCC1)c1ccccc1O | 13 (≈ 52.6 µM) | 6 (≈ 24.3 µM) | 4.4 | 16 (≈ 64.7 µM) | 9.2 | 55 (≈ 222 µM) | 3.4 | > 100 | < 0.55 | – | – | – | – | – | – | – | – | – | –
Cc1occc1C(=O)NC(=O)c1ccccc1O | 4.7 (≈ 19.2 µM) | 2 (≈ 8.16 µM) | 3.4 | 36 (≈ 147 µM) | 7.8 | 16 (≈ 65.2 µM) | 0.44 | 48 (≈ 196 µM) | 0.33 | – | – | – | – | – | – | – | – | – | –
CCc1ccc(C(=O)N(C)C(=O)c2ccccc2O)cc1 | 28 (≈ 98.8 µM) | 9.1 (≈ 32.1 µM) | 0.33 | 29 (≈ 102 µM) | 1 | 9.4 (≈ 33.2 µM) | 0.33 | > 100 | < 0.094 | – | – | – | – | – | – | – | – | – | –
CCc1ccc(C(=O)NNC(=O)c2ccccc2O)cc1 | 27 (≈ 95 µM) | 6.2 (≈ 21.8 µM) | 0.18 | 2.2 (≈ 7.74 µM) | 0.77 | 4.8 (≈ 16.9 µM) | 2.2 | 17 (≈ 59.8 µM) | 0.28 | – | – | – | – | – | – | – | – | – | –
CCc1ccc(C(=O)NC(=S)c2ccccc2O)cc1 | 4.2 (≈ 14.7 µM) | 5.3 (≈ 18.6 µM) | 4.1 | 10 (≈ 35 µM) | 3.3 | 17 (≈ 59.6 µM) | 1.7 | 61 (≈ 214 µM) | 0.28 | – | – | – | – | – | – | – | – | – | –
CCc1ccc(NC(=O)NC(=O)c2ccccc2O)cc1 | 26 (≈ 91.4 µM) | 100 (≈ 352 µM) | 2.8 | 74 (≈ 260 µM) | 0.7 | 70 (≈ 246 µM) | 0.95 | 36 (≈ 127 µM) | 2 | – | – | – | – | – | – | – | – | – | –
CCc1ccc(NC(=O)Nc2ccccc2O)cc1 | 2.1 (≈ 8.19 µM) | 3.7 (≈ 14.4 µM) | 4.6 | 7 (≈ 27.3 µM) | 2.6 | 9.6 (≈ 37.5 µM) | 1.4 | 18 (≈ 70.2 µM) | 0.54 | – | – | – | – | – | – | – | – | – | –
CCc1ccc(C(=O)n2c(=O)oc3ccccc3c2=O)cc1 | 6.9 (≈ 23.4 µM) | 1.9 (≈ 6.43 µM) | 3.7 | 8.8 (≈ 29.8 µM) | 13 | 26 (≈ 88 µM) | 3 | 83 (≈ 281 µM) | 0.31 | – | – | – | – | – | – | – | – | – | –
CCc1ccc(C(=O)Nc2cn(C(C)=O)c3ccccc23)cc1 | 23 (≈ 75.1 µM) | > 50 | 1 | 28 (≈ 91.4 µM) | < 0.46 | 23 (≈ 75.1 µM) | < 0.81 | > 50 | < 0.46 | – | – | – | – | – | – | – | – | – | –
CCc1ccc(NC(=O)CC(=O)Nc2ccccc2O)cc1 | 12 (≈ 40.2 µM) | 13 (≈ 43.6 µM) | 1.3 | 20 (≈ 67 µM) | 1.2 | 16 (≈ 53.6 µM) | 0.76 | 35 (≈ 117 µM) | 0.44 | – | – | – | – | – | – | – | – | – | –
CCc1ccc(C(=O)NC(=O)c2ccccc2O)cc1 | 5.6 (≈ 20.8 µM) | 7.4 (≈ 27.5 µM) | – | 4.8 (≈ 17.8 µM) | – | 70 (≈ 260 µM) | – | 81 (≈ 301 µM) | – | 2.76 (≈ 0.743 µg/mL) | 50.8 (≈ 13.7 µg/mL) | 53 | 71 | Not Active | 71 | 0.5 | 71 | 0.001 | 282
O=C(NC(=O)c1ccccc1O)c1ccccc1O | 1.1 (≈ 4.28 µM) | 1.9 (≈ 7.39 µM) | 36 | 14 (≈ 54.4 µM) | 21 | 39 (≈ 152 µM) | 2.8 | 62 (≈ 241 µM) | 0.63 | – | – | – | – | – | – | – | – | – | –
OC(Cn1cncn1)(Cn1cncn1)c1ccc(F)cc1F [FLUCONAZOLE] | – | – | – | – | – | – | – | – | – | – | – | – | – | – | – | – | – | 0.763 | –
